The results in this text go back to ChEMBL document CHEMBL1147664, “(S)-4,5-dihydro-2-(2-hydroxy-4-hydroxyphenyl)-4-methyl-4-thiazolecarboxylic acid polyethers: a solution to nephrotoxicity” (J Med Chem, 2006).

The subject of data set [1] is Rattus norvegicus. Nature of the data set: Iron-clearing efficiency in non-iron-overloaded Sprague-Dawley rat at 300 umol/kg, sc. It counts as functional. Put shortly:
(§1)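 Bile-duct-cannulated, non-iron-overloaded male Sprague-Dawley rats (400–450 g), single 300 μmol/kg dose po or sc, given in water or as the monosodium salt depending on compound. Bile collected at 3-h intervals for 24 h; urine at 24 h. Efficiency = (treated minus control iron excretion) / theoretical output, as percent; mean ± SEM.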

Data set [2] has as its system Rattus norvegicus. The data set can be described thus: Iron-clearing efficiency in non-iron-overloaded Sprague-Dawley rat at 300 umol/kg, po. It counts as functional. The essentials: as §1
The test system of data set [3] is Sapajus apella. The data set can be described thus: Iron-clearing efficiency in iron-loaded Cebus apella at 150 umol/kg, po. It counts as functional. The essentials: (§2)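 Cebus apella monkeys (3.5–4 kg), iron overloaded with iv iron dextran (about 500 mg Fe/kg), used at least 60 d later; single 150 μmol/kg dose. Feces and urine collected every 24 h from 4 d before to 5 d after dosing; iron by flame atomic absorption. Efficiency = (2-day post-drug iron minus mean 4-day baseline) / theoretical output, as percent; mean ± SEM.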

Data set [4] deals with Sapajus apella. The data set can be described thus: Iron-clearing efficiency in iron-loaded Cebus apella at 150 umol/kg, sc. It counts as functional. Put shortly:
as §2

Data set [5] can be described thus: Apparent partition coefficient of the compound at pH7.4. It counts as physicochemical. The following applies: octanol/water, pH 7.4; read-out: LogD7.4. The essentials: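 Apparent partition coefficient by shake-flask direct method between octanol and TRIS buffer, pH 7.4; reported as log of the fraction in the octanol layer (log P_app).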
The test system of data set [6] is Rattus norvegicus. Nature of the data set: Nephrotoxicity in rat at 300 umol/kg. The following applies: in vivo.
The nature of data set [7]: Distribution in Sprague-Dawley rat plasma at 300 umol/kg, sc after 8 hrs. In kind it is ADME, organism-based. Put shortly: (§3)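 Male Sprague-Dawley rats (250–350 g), single sc 300 μmol/kg dose; euthanized by CO2 at 2, 4, 6, 8 h (n = 3 per time point). Citrated cardiac-puncture plasma; tissues homogenized in water 1:2 (w/v), proteins precipitated with methanol at −20 °C, filtered. Reversed-phase HPLC with UV at 310 nm; levels from calibration curves, as nmol/g wet weight; detection limit about 5 nmol/g.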

For data set [8], the system named is Rattus norvegicus. Nature of the data set: Distribution in Sprague-Dawley rat pancreas at 300 umol/kg, sc after 2 hrs. It counts as ADME, organism-based. As to conditions: in vivo; call rule not given here. The essentials:
as §3

Data set [9] in a line: Distribution in Sprague-Dawley rat plasma at 300 umol/kg, sc after 2 hrs. In kind it is ADME, organism-based. The essentials:
as §3

The test system of data set [10] is Rattus norvegicus. Nature of the data set: Distribution in Sprague-Dawley rat heart at 300 umol/kg, sc after 2 hrs. It counts as ADME, organism-based. As to conditions: in vivo. Put shortly: as §3
Data set [11] concerns Rattus norvegicus. Nature of the data set: Distribution in Sprague-Dawley rat kidney at 300 umol/kg, sc after 2 hrs. It counts as ADME, organism-based. The following applies: in vivo. Put shortly:
as §3

The test system of data set [12] is Rattus norvegicus. Nature of the data set: Distribution in Sprague-Dawley rat pancreas at 300 umol/kg, sc after 8 hrs. In kind it is ADME, organism-based. The following applies: in vivo. Put shortly: as §3
Data set [13] has as its system Rattus norvegicus. The data set can be described thus: Distribution in Sprague-Dawley rat kidney at 300 umol/kg, sc after 8 hrs. It counts as ADME, organism-based. The following applies: in vivo. Put shortly: as §3
Data set [14] deals with Rattus norvegicus. Nature of the data set: Distribution in Sprague-Dawley rat heart at 300 umol/kg, sc after 8 hrs. It counts as ADME, organism-based. The following applies: in vivo. The essentials:
as §3

In data set [15] the test system is Rattus norvegicus. The data set can be described thus: Distribution in Sprague-Dawley rat heart at 300 umol/kg, sc after 4 hrs. It counts as ADME, organism-based. As to conditions: in vivo. Put shortly:
as §3

For data set [16], the system named is Plasma. Nature of the data set: Distribution in Sprague-Dawley rat plasma at 300 umol/kg, sc. It counts as ADME. As to conditions: read-out: Cp. The essentials:
as §3

Data set [17] concerns Rattus norvegicus. The data set can be described thus: Distribution in Sprague-Dawley rat liver at 300 umol/kg, sc after 8 hrs. As to conditions: in vivo. In kind it is ADME, organism-based. Put shortly: as §3
Data set [18] deals with Rattus norvegicus. Nature of the data set: Distribution in Sprague-Dawley rat liver at 300 umol/kg, sc after 2 hrs. The following applies: in vivo. It counts as ADME, organism-based. The essentials:
as §3

A value given as a limit tells only on which side of the number the result lay.

Turning to `COCCOCCOCCOc1ccc(C2=N[C@@](C)(C(=O)OC(C)C)CS2)c(O)c1`, the Activity in data set [1] was 22.1%; in data set [2], 13.9%; in [3], 19.5%.

With `CCOC(=O)[C@@]1(C)CSC(c2ccc(OCCOCCOCCOC)cc2O)=N1`, the Activity in [1] was 11.4%; in data set [4], 17.9%.

For the compound `O=C(O)[C@H]1CSC(c2ccccc2O)=N1`, the logD in data set [5] is -0.93.

Take `C[C@]1(C(=O)O)CSC(c2ccccc2O)=N1`: the logD in data set [5] was -0.34.

As for `CC1(C)SC(c2ccc(O)cc2O)=N[C@H]1C(=O)O`, in data set [5], the logD is -0.91.

As to `COc1ccc(C2=N[C@@](C)(C(=O)O)CS2)c(O)c1`, the Activity entry in [6] is “Active”; in [2], 6.6%. In addition, in data set [7], the concentration at 8 h was 75 µM. The Drug uptake in [8] was determined as 38 nmol/g. Moreover, in [9], the concentration at 2 h is 470 µM.

As to `CC1(C)SC(c2ccccc2O)=N[C@H]1C(=O)O`, the logD in [5] was -0.34.

As to `COCCOCCOCCOc1ccc(C2=N[C@@](C)(C(=O)O)CS2)c(O)c1`, the Drug uptake was 9 nmol/g in [10]; 41 nmol/g in data set [11]; 3 nmol/g in [12]; less than 10 nmol/g in data set [13]; 2 nmol/g in data set [14]; 5 nmol/g in [15]. The compound further displayed a Drug uptake in data set [8] of 30 nmol/g. Also, the Activity was found to be 8.7% in data set [1], 5.5% in data set [2], 30.4% in data set [4] and 25.4% in [3]. Further, in [16], the concentration is less than 10 µM. Also, the logD in data set [5] is -1.1.

Take `C[C@]1(C(=O)O)CSC(c2ccc(O)cc2O)=N1` [DEFERITRIN]: the Drug uptake in [10] amounted to 5 nmol/g; in data set [11], 100 nmol/g; in data set [17], 12 nmol/g; in data set [18] it was 48 nmol/g; in data set [13] it was 9 nmol/g; in data set [8] it was 6 nmol/g. In addition, the Activity in data set [1] is recorded as 1.1%; in [2] it was 1.1%; in data set [4] it was 15.9%; in [3], 16.8%. Further, in data set [16], the concentration was less than 10 µM.
